Source: ChEMBL document CHEMBL4513216, “Probing the Open Global Health Chemical Diversity Library for Multistage-Active Starting Points for Next-Generation Antimalarials” (ACS Infect Dis, 2020)

Experiment: Toxicity liver stage against HepG2, at 10uM
Format: cell-based
Design: test concentration 10 uM, cell line HepG2-A16-CD81EGFP
Conditions: human, HepG2-A16-CD81EGFP cells; read-out: INHIBITION
Summary of the method: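 Uninfected HepG2-A16-CD81EGFP cells, 3 × 10^3 per well, 1536-well, plated on prespotted compound at 10 μM final, parasite-free screening media added to match infected plates; puromycin 10 μM positive, DMSO 0.5% negative; run in parallel with 48 h PbLuc assay at 37 °C, 5% CO2; viability by CellTiter-Glo luminescence, normalized to controls.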

## CCCS(=O)(=O)N1CCN(c2cc(-n3cccc3)nc(C)n2)CC1
  cytotoxicity at 10 µM: 6.62%

## Cc1ccc(OCC(=O)NC2CC2)nc1
  cytotoxicity at 10 µM: 4.06%

## CCOc1ncccc1NC(=O)NC1CCN(S(C)(=O)=O)CC1
  cytotoxicity at 10 µM: -7.96%

## O=C(Nc1ccccc1)[C@H]1C[C@H]2CN(Cc3cccnc3)C[C@@H]1O2
  cytotoxicity at 10 µM: -80%

## Cc1c(-c2cc(C(F)F)nc3sc(C(N)=O)c(N)c23)cnn1C
  cytotoxicity at 10 µM: 10.1%

## O=C(c1cc(F)cc(Cl)c1)N1C[C@H]2CC[C@@H](C1)N(Cc1ccccc1)C2
  cytotoxicity at 10 µM: -128%

## O=C(NCC1CCC2(CCNCC2)CO1)c1cnccn1 (stereo not given)
  cytotoxicity at 10 µM: 9.51%

## Cc1cc(N2CCC(C(=O)O)(n3ccc(C(C)(C)C)n3)CC2)nc(N)n1
  cytotoxicity at 10 µM: -5.6%

## COCCNC(=O)Cn1ccc2ccc(F)cc21
  cytotoxicity at 10 µM: 2.14%

## O=C([C@H]1C[C@H]2OCC[C@H]2N(CC2CCOCC2)C1)N1CCCC1
  cytotoxicity at 10 µM: -0.972%

## CC(C)c1ncc2c(n1)CN(CC(=O)Nc1ccncc1)CC2
  cytotoxicity at 10 µM: -3.23%

## CCNc1cc2c(nn1)CCN(C(=O)c1ccsc1)C2
  cytotoxicity at 10 µM: -13.7%

## Cc1cccc(CN2CCc3ncnc(-c4ccsc4)c3CC2)n1
  cytotoxicity at 10 µM: -78.2%

## CS(=O)(=O)NC[C@@H]1OC[C@H]2CN(C(=O)c3ccccn3)CC[C@H]21
  cytotoxicity at 10 µM: -7.47%

## O=C(Cn1ccnc1)N1C[C@@H]2CC[C@H](Oc3ccc(Cl)cc3)[C@@H]2C1
  cytotoxicity at 10 µM: -3.8%

## CCN(CC)CC[C@H]1CN(C(=O)C2CCC2)CC[C@H]1CC(=O)O
  cytotoxicity at 10 µM: 1.35%

## N#Cc1ccc(S(=O)(=O)NC(=O)C2CC2)c(C(F)(F)F)c1
  cytotoxicity at 10 µM: -11.1%

## Fc1ccccc1-c1nccnc1C1CCCNC1 (stereo not given)
  cytotoxicity at 10 µM: -25.7%

## O=C(c1cccs1)N1CCCn2cnc(COCC3CC3)c2C1
  cytotoxicity at 10 µM: -81.3%

## C[C@@H]1CN(Cc2cc3ccccc3n2C)CC[C@@]1(O)C1CC1
  cytotoxicity at 10 µM: -2.07%

## Cc1nc(CN(C)C2CCN(Cc3ccc4c(c3)OCCO4)C2)no1 (stereo not given)
  cytotoxicity at 10 µM: -4.79%

## Cc1cnn(CC2CCCN2Cc2cc(C)on2)c1 (stereo not given)
  cytotoxicity at 10 µM: -8.51%

## Cc1cc(NC(=O)CN2CCCC2Cn2nc(C)nc2C)n(C)n1 (stereo not given)
  cytotoxicity at 10 µM: -2.49%

## CN(C)Cc1cnc(C2CCN(C(=O)c3ccccc3F)C2)[nH]1 (stereo not given)
  cytotoxicity at 10 µM: 0.578%

## Cc1ccc(C)c(CC(=O)NC2CCS(=O)(=O)CC2)c1
  cytotoxicity at 10 µM: -9.56%

## Cc1nc(N2CCCC2)nc2c1CCN(Cc1nccn1C)CC2
  cytotoxicity at 10 µM: -130%

## CN(CCc1ccccc1)C(=O)c1cccnc1OCC(F)(F)F
  cytotoxicity at 10 µM: 13.5%

## Cc1nc(C)n(CC2CCCN2CC(=O)NCc2ccco2)n1 (stereo not given)
  cytotoxicity at 10 µM: -18.5%

## CCc1nnc(CN2CCc3cnc(C)nc3C2)o1
  cytotoxicity at 10 µM: -4.04%

## CS(=O)(=O)N1CC[C@@H]2[C@@H](CCC(=O)N2CCC2=CCCCC2)C1
  cytotoxicity at 10 µM: -5.64%

## CN1CCCN(C[C@H]2C[C@H](CO)CN(Cc3cccnc3N)C2)CC1
  cytotoxicity at 10 µM: -10.7%

## COCCCN1CCC(C(=O)c2cc(F)ccc2F)CC1
  cytotoxicity at 10 µM: -10.9%

## O=S1(=O)CCC(NCCn2cncc2-c2ccc3c(c2)CCCO3)C1 (stereo not given)
  cytotoxicity at 10 µM: 2.97%

## Cc1cc(C)n(CC2CN(CC(=O)NC3CCCCC3)CCO2)n1 (stereo not given)
  cytotoxicity at 10 µM: -5.17%

## Fc1cnc(N2CCn3cc(CNc4ccccn4)nc3C2)nc1
  cytotoxicity at 10 µM: -0.665%

## CSCCC(O)C(=O)N1CCN(Cc2cccc(Cl)c2)CC1 (stereo not given)
  cytotoxicity at 10 µM: 6.48%

## Cc1nnsc1C(=O)N(C)Cc1nc(-c2ccccn2)no1
  cytotoxicity at 10 µM: 1.89%

## Cc1nnc(C(NS(=O)(=O)c2cc(F)c(C)cc2F)C(C)C)[nH]1 (stereo not given)
  cytotoxicity at 10 µM: -5.19%

## Cc1ccc(C(=O)N(CC(=O)O)CC(C)C)cc1F
  cytotoxicity at 10 µM: -4.07%

## CCC(=O)N1CCCN(c2cncc(-n3nc(C)cc3C)n2)CC1
  cytotoxicity at 10 µM: -8.44%

## CN1C[C@@H]2CN(C(=O)C3CCOC3)C[C@@H]2C1=O (stereo not given in full)
  cytotoxicity at 10 µM: -127%

## CCc1nnc2n1CCN(Cc1csc(-c3ccc(C)o3)n1)C2
  cytotoxicity at 10 µM: -1.5%

## COCCN1CCC(c2nc3cc(C)ccc3[nH]2)CC1
  cytotoxicity at 10 µM: -0.621%

## COc1ccc(F)c(CN2CCC(c3cc(O)nc(C)n3)C2)c1 (stereo not given)
  cytotoxicity at 10 µM: 5.61%

## Cc1nc2ccccc2c(=O)n1CCC(=O)N1CCNC(=O)C1
  cytotoxicity at 10 µM: -19%

## COc1ccc(CC(C)(O)CNC(=O)NCc2cccs2)cc1 (stereo not given)
  cytotoxicity at 10 µM: 5.62%

## Cc1cc(C2CCCN2C(=O)c2csc(-c3cnn(C)c3)n2)on1 (stereo not given)
  cytotoxicity at 10 µM: 15.6%

## Cc1noc(C)c1CC(=O)OCC(=O)N1CCc2sccc2C1
  cytotoxicity at 10 µM: -0.361%

## CN(c1ccncn1)C1CC2(CCN(C(=O)c3cccs3)C2)C1 (stereo not given)
  cytotoxicity at 10 µM: -5.05%

## CC(NC(=O)Nc1nccs1)c1cccnc1 (stereo not given)
  cytotoxicity at 10 µM: -8.81%

## O=C(C[S+]([O-])Cc1ccc(F)cc1Cl)NC1CCCC1 (stereo not given)
  cytotoxicity at 10 µM: 9.5%

## O=C(O)[C@@]12CN(c3cnccn3)C[C@@H]1CN(C1CCCC1)C2
  cytotoxicity at 10 µM: -10.3%

## O=C1[C@@H]2CC[C@@H](CN(C3CCOCC3)C2)N1Cc1cscn1
  cytotoxicity at 10 µM: -7.15%

## COc1ccc(OC)c(C(O)CN2CCC(N3CCC(C)CC3)CC2)c1 (stereo not given)
  cytotoxicity at 10 µM: -25.5%

## CN1CC(=O)N(c2cnn(C)c2)CC12CCN(Cc1cccnc1)C2 (stereo not given)
  cytotoxicity at 10 µM: -1.69%

## COc1cc(C)nc(N2CCN(C(=O)CCc3cccs3)CC2)n1
  cytotoxicity at 10 µM: 5.77%

## Cc1ccc(OC2(C(=O)NC(C)c3csc(C)n3)CCNCC2)cc1 (stereo not given)
  cytotoxicity at 10 µM: -0.432%

## COC[C@@]12CCO[C@@H]1CCN(Cc1ccccc1F)C2
  cytotoxicity at 10 µM: -12.9%

## Cc1cc(C2CCC2)nc(N2CCC3(CCNC(=O)CC3)CC2)n1
  cytotoxicity at 10 µM: -10.1%

## CCCc1noc(CN(C)Cc2ccc3c(c2)OCO3)n1
  cytotoxicity at 10 µM: -11.1%

## O=C(NCC(O)C1CC1)Nc1cnn(Cc2ccccc2)c1 (stereo not given)
  cytotoxicity at 10 µM: 4.85%

## NC(=O)C1CCN(C(=O)NC2CCN(CC3CCCC3)C2)CC1 (stereo not given)
  cytotoxicity at 10 µM: 13%

## CC1c2ncc(COCC3CCOCC3)n2CCN1C(=O)c1ccco1 (stereo not given)
  cytotoxicity at 10 µM: -0.882%

## CN(Cc1nc(C2CC2)no1)C1CCCN(c2cccnn2)C1 (stereo not given)
  cytotoxicity at 10 µM: -6.62%

## CCOc1ccccc1CN(C)C(C)c1nc(-c2cccnc2)no1 (stereo not given)
  cytotoxicity at 10 µM: 7.84%

## CCn1cc(CN2CCCN(C(=O)Cc3ccc(C)nc3)CC2)cn1
  cytotoxicity at 10 µM: -3.87%

## Cc1cnn(C2CN(CC(O)c3ccccc3)C2)c1 (stereo not given)
  cytotoxicity at 10 µM: -2.55%

## CC(=O)Nc1cccc(C(=O)N2CCc3c(nc(N(C)C)[nH]c3=O)C2)c1
  cytotoxicity at 10 µM: 5.9%

## CC1CCCCN1C(=O)c1nc2c(n1C(C)C)CCN(C)C2 (stereo not given)
  cytotoxicity at 10 µM: 18.2%

## CN(C)C(=O)[C@@H]1CCO[C@@H]2CCN(CCOCc3ccccc3)C[C@H]21
  cytotoxicity at 10 µM: -0.902%

## N#Cc1cccc(CN2CC3(CCCCN3c3cccnc3)CC2=O)c1 (stereo not given)
  cytotoxicity at 10 µM: -7.27%

## CCCOc1cc(C)ccc1NC(=O)N(C)C
  cytotoxicity at 10 µM: -4.59%

## NC(=O)N1CCCC(C(=O)N2CCN(c3nsc4ccccc34)CC2)C1 (stereo not given)
  cytotoxicity at 10 µM: 7.86%

## Cn1cc(CN2CCc3ccc(=O)n(CC4CC4)c3CC2)cn1
  cytotoxicity at 10 µM: 3.24%

## CN(C(=O)Cc1ccccc1Cl)C1CCN(c2ccccn2)CC1
  cytotoxicity at 10 µM: -7.48%

## CS(=O)(=O)NCc1noc2c1CN(C(=O)c1ccsc1)CC2
  cytotoxicity at 10 µM: 7.86%

## Cc1ccccc1C1(CNC(=O)NC(C)c2nncn2C)CC1 (stereo not given)
  cytotoxicity at 10 µM: -5.59%

## CN(Cc1ccc(-n2cncn2)cc1)Cc1ncc[nH]1
  cytotoxicity at 10 µM: 4.67%

## Cn1cc(CNc2cnn(CCO)c2)c(-c2ccncc2)n1
  cytotoxicity at 10 µM: 1.56%

## O=C1C[C@@H]2[C@H](CCN2Cc2ccccn2)N1Cc1ccncc1
  cytotoxicity at 10 µM: 4.53%

## Cc1cc(=O)n(C)cc1NC(=O)Cc1ccc(C(F)(F)F)cc1
  cytotoxicity at 10 µM: -14%

## Cc1ccc(N2C[C@H]3CCN(Cc4ccncc4)C[C@H]3C2)nn1
  cytotoxicity at 10 µM: -111%

## CN(C)C(CNC(=O)c1cccc(-n2cnnn2)c1)c1ccccc1Cl (stereo not given)
  cytotoxicity at 10 µM: -6.08%

## COc1cccc2c1OCCCN(c1nc3c(c(=O)[nH]1)CCNCC3)C2
  cytotoxicity at 10 µM: -5.24%

## CCC(C)(C)NC(=O)c1nnn(-c2cccc3c2CCN(C)C3)c1C
  cytotoxicity at 10 µM: -0.663%

## O=C(CSc1ccc(F)cc1F)NS(=O)(=O)c1ccc2c(c1)OCCO2
  cytotoxicity at 10 µM: -10.7%

## Cc1cc(Cn2cc(C#N)c(=O)c3ccccc32)no1
  cytotoxicity at 10 µM: 5.76%

## Cc1nn(CC(C)C)c(N(C)C)c1CNCCCNS(C)(=O)=O
  cytotoxicity at 10 µM: 1.73%

## CN(CCC(O)c1ccccc1)c1cc(C2CC2)ncn1 (stereo not given)
  cytotoxicity at 10 µM: -141%

## Cc1cnc(Cn2cc(-c3cccc(C(C)N(C)C)c3)nn2)cn1 (stereo not given)
  cytotoxicity at 10 µM: -0.807%

## CCCNC(=O)CCC(=O)Nc1ccc(-n2cncn2)c(F)c1
  cytotoxicity at 10 µM: 1.94%

## COc1ccc(F)c(CN(CCCn2ccnc2)Cc2ccc(C)s2)c1
  cytotoxicity at 10 µM: -7.14%

## c1ccc2nc(N3CCOC(Cn4cncn4)C3)cnc2c1 (stereo not given)
  cytotoxicity at 10 µM: -11.5%

## COCCNc1cc(-c2ccccc2CCN)c2cc[nH]c2n1
  cytotoxicity at 10 µM: 2.13%

## O=C(CN1C(=O)CCC1=O)N1Cc2cncnc2C1
  cytotoxicity at 10 µM: -8.33%

## COCCN1CCCC(Cc2ccc(N3CCOCC3)nn2)C1 (stereo not given)
  cytotoxicity at 10 µM: -17.9%

## CC(C)CNC(=O)CN(CC(=O)NCC(C)C)S(C)(=O)=O
  cytotoxicity at 10 µM: -12.2%

## CS(=O)(=O)CCCSc1cccc(C#N)c1
  cytotoxicity at 10 µM: -1.38%

## Cc1ccc(CN2C[C@H]3CN(CC4CCN(C)CC4)C(=O)[C@H]3C2)s1
  cytotoxicity at 10 µM: 2.5%

## OCCn1nccc1C1CCN(CCCOc2ccc(F)cc2)CC1
  cytotoxicity at 10 µM: -4.3%

## COc1ccc(CC(=O)Nc2ccc3ncn(C)c(=O)c3c2)cc1
  cytotoxicity at 10 µM: 1.29%

## Cn1ccnc1CN(CCCO)CC(F)(F)F
  cytotoxicity at 10 µM: 5.68%

## CCC[C@H]1CN(Cc2ccc(N(C)C)nc2)C[C@@H]1NC(=O)CSC
  cytotoxicity at 10 µM: 7.78%

## O=C(CN(Cc1ccccc1)CC1CCOCC1)Nc1nccs1
  cytotoxicity at 10 µM: -13.5%

## N#Cc1cccnc1N1CCC(c2nc(C(F)(F)F)c[nH]2)CC1
  cytotoxicity at 10 µM: 2.74%

## Cc1nsc(NCCNS(=O)(=O)c2ccccc2)n1
  cytotoxicity at 10 µM: -2.78%

## O=C(N1CCCC1)N1CCc2onc(COc3cccnc3)c2C1
  cytotoxicity at 10 µM: -75.6%

## CCN(CC)C1CCN(C(=O)NCc2nncn2CC)CC1
  cytotoxicity at 10 µM: 2.72%

## Cc1ccc(N2CCCN(C(=O)c3n[nH]c4c3CCC4)CC2)nn1
  cytotoxicity at 10 µM: 3.81%

## O=C(NCCN1CCOCC1)NCc1ccc(-n2cccn2)cc1
  cytotoxicity at 10 µM: -6.4%
